FN deposit inh: fibronectin deposition inhibition; AH1F fibroblasts, Alexa488-fibronectin deposition fluorescence, overnight; inhibition, % at 12.6 µM; 350,000 compounds, 0.086% hits; AID 743247;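 active = mean inhibition across replicates of 30% or more, regardless of how many single replicates reach that level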
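material = AH1F fibroblast monolayer depositing Alexa488-labelled fibronectin into matrix | amount = 10000 AH1F cells/well | buffer or medium = DMEM plus 2% serum, read in PBS | incubation = 1 h cell adhesion before compound, then overnight fibronectin incubation | detection = fluorescence at 485 nm excitation, 525 nm emission | evaluation = percent inhibition as loss of matrix-bound fibronectin fluorescence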
FGF22 binding: shifts melting point of recombinant human FGF22; Q9HCT0; recombinant FGF22 thermal shift, SYPRO orange fluorescence; percent of sucrose octasulfate shift, DMSO zero; activity (Tm shift, normalised), % at 9.99 µM; 340,000 compounds, 1.5% hits; AID 651658;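 active = mean Tm shift, scaled 0 neutral to 100 positive control, at about 1.3% or above, every replicate too, limit read from the data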
ERAP1 HTS inh: blocks human ERAP1 aminopeptidase activity. Q9NZ08. recombinant ERAP1, Leu-AMC fluorescence, 60 min. inhibition, % at 10.7 µM. 340,000 compounds, 0.15% hits;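 active = mean replicate inhibition of at least 30%, or all replicates individually reaching that 30% level; inactive = mean below 30% and not every replicate reaching it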
Target sequence (Q9NZ08 whole entry, looked up): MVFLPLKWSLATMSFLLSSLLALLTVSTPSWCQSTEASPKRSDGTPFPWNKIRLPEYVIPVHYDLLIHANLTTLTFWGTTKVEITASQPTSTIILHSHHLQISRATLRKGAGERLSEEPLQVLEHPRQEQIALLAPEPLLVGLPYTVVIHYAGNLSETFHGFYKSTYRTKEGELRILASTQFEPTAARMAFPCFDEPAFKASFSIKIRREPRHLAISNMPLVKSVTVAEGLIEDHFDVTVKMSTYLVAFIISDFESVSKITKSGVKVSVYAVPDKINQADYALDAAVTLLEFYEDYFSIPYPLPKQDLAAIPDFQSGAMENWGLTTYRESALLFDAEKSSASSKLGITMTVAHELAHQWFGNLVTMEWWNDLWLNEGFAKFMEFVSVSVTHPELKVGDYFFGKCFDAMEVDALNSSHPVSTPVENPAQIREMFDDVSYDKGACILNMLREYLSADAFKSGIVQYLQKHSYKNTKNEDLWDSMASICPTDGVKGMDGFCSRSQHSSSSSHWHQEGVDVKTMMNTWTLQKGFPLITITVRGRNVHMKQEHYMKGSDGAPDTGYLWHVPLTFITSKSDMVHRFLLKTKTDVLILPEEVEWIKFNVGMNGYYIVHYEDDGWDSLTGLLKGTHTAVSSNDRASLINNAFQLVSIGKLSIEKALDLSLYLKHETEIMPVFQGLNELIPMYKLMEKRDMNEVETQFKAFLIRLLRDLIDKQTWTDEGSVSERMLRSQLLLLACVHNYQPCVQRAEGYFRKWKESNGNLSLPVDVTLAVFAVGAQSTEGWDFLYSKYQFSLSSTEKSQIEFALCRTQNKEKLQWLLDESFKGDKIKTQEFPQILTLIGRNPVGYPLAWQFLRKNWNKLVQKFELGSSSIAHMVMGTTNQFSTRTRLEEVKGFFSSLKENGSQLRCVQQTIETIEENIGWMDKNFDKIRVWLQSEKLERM
PGC1a acetyl inh: modulators of PGC1a acetylation | U2OS PGC1a acetylation, AlphaScreen anti-acetyl-lysine; with virally co-expressed GCN5 acetyltransferase | inhibition, % at 15.6 µM | 350,000 compounds, 0.17% hits | AID 651687;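 active = every replicate shows inhibition of at least 40%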
SIRT5 inh: sirtuin-5 (human) deacylase inhibition. Purified SirT5, succinyl-peptide AMC, trypsin-coupled fluorescence. inhibition, % at 15 µM. 330,000 compounds, 1.1% hits; in the data active = inhibition above about 15%
Large screens that a line does not name were inactive; ! = not active in a repeat. Compounds with a hit are over-represented: about 2.2% of the library has one in this group of screens.

CCOC(=O)c1cc(N2CCCCC2)nc2ccccc12	none (no result: FN deposit inh, PGC1a acetyl inh, SIRT5 inh)
O=C(CN(CC1CCCO1)C(=O)CNS(=O)(=O)c1ccccc1)NCc1ccco1 (stereo not given)	FGF22 binding 43.0 (no result: PGC1a acetyl inh)
C[C@H](CO)N1C[C@H](C)[C@@H](CN(C)Cc2ccc(Cl)c(Cl)c2)OCCCC[C@H](C)Oc2ccc(NS(=O)(=O)c3cccs3)cc2C1=O	SIRT5 inh 19.3
CCOc1ccc(C(=O)N/N=C(\c2ccccc2)c2ccccn2)cc1	PGC1a acetyl inh 80 (no result: FN deposit inh, FGF22 binding, ERAP1 HTS inh, SIRT5 inh)
C[C@@H]1CCCCO[C@H](CN(C)C(=O)Cc2ccccc2)[C@@H](C)CN([C@@H](C)CO)C(=O)c2cc(NC(=O)Cc3ccccc3)ccc2O1	none
COc1ccccc1NC(=O)N[C@@H]1C=C[C@H](CC(=O)N2CCC(Cc3ccccc3)CC2)O[C@H]1CO	none
C[C@@H]1CN([C@H](C)CO)C(=O)c2cc(NC(=O)C3CCCCC3)ccc2O[C@@H]1CN(C)C(=O)Nc1ccc(F)cc1	none (no result: FN deposit inh, PGC1a acetyl inh)
COc1ccc(/C=C2\CCCCC2=O)cc1	none
Cc1cc(C)nc(-n2ncc3c2CCCC3=O)n1	FGF22 binding 43.0 (no result: PGC1a acetyl inh)
C[C@@H]1CN([C@@H](C)CO)C(=O)Cc2cc(NC(=O)CCC(F)(F)F)ccc2O[C@H]1CN(C)Cc1ccc(Oc2ccccc2)cc1	SIRT5 inh 21.8 (no result: ERAP1 HTS inh)
O=C(O)c1ccc2c(c1)C1C=CCC1C(c1ccncc1)N2 (stereo not given)	none (no result: ERAP1 HTS inh)
COCCCNC(=O)Cn1nnc(-c2ccc(NC(=O)c3ccccc3OC)cc2)n1	none (no result: FGF22 binding, ERAP1 HTS inh, SIRT5 inh)
CCOC(=O)c1cc2c(=O)n3cccc(C)c3nc2n(CC(C)C)c1=NC(=O)c1ccco1	none (no result: ERAP1 HTS inh)
C[C@H]1CN([C@@H](C)CO)C(=O)c2ccccc2-c2ccccc2CO[C@H]1CN(C)Cc1cccc2c1OCCCO2	none
CN1CCN(C(=O)CCN2C(=O)S/C(=C/c3ccc(Cl)cc3)C2=O)CC1	FGF22 binding 43 (no result: PGC1a acetyl inh)
COc1ccc2c3c(n(C)c2c1)[C@@H](CO)N(Cc1nccs1)CC31CN(C(C)=O)C1	none (no result: FN deposit inh, SIRT5 inh)
C[C@H](CO)N1C[C@H](C)[C@H](CN(C)S(=O)(=O)c2ccc(F)cc2)Oc2cc(-c3cccc(F)c3)ccc2S1(=O)=O	none
COc1ccc(NC(=O)Nc2ccc3c(c2)CC(=O)N([C@@H](C)CO)C[C@@H](C)[C@@H](CN(C)Cc2ccc(C(=O)O)cc2)O3)cc1	none (no result: FN deposit inh)
CC(=O)Nc1cccc(C(=O)OCc2ccc([N+](=O)[O-])cc2)c1	FGF22 binding 43
Cc1cccc(S(=O)(=O)N2CCCCN3[C@H](CO)[C@@H](c4ccc(-c5ccccc5)cc4)[C@H]3C2)c1	SIRT5 inh 21.6 (no result: FN deposit inh)
Cc1nnc(SCC(=O)N2CCC(c3noc4ccc(F)cc34)CC2)s1	PGC1a acetyl inh 57 (no result: FN deposit inh)
OC[C@H]1[C@H](c2ccc(C#CC3(O)CCCC3)cc2)[C@H]2CN(Cc3cncnc3)CCCCN21	SIRT5 inh 21
COC(=O)c1ccc2nc(-c3ccc(OC)c(OC)c3)c(Cc3ccccc3OC)n2c1	none
CCCNC(=O)N(C)C[C@@H]1Oc2ncc(Br)cc2C(=O)N([C@@H](C)CO)C[C@H]1C	none
Cc1ccc(NC2=C/C(=N/S(=O)(=O)c3cccs3)c3ccccc3C2=O)cc1	none (no result: PGC1a acetyl inh)
COc1ccc(-c2nc(CCl)cs2)cc1	FGF22 binding 43.0
CNC(=O)C[C@@H]1CC[C@@H]2[C@H](COC[C@H](O)CN2Cc2ccc(Cl)c(Cl)c2)O1	none (no result: ERAP1 HTS inh, SIRT5 inh)
C[C@@H]1CN([C@H](C)CO)S(=O)(=O)c2ccc(-c3cccc(F)c3)cc2O[C@H]1CN(C)S(=O)(=O)c1ccccc1	SIRT5 inh 16.7 (no result: FN deposit inh)
C[C@H]1CN([C@@H](C)CO)S(=O)(=O)c2ccc(C#CC3CC3)cc2O[C@@H]1CN(C)C(=O)Cc1ccncc1	SIRT5 inh 18
Cc1ccc(S(=O)(=O)/N=S(/c2ccccc2)C(C)C)cc1 (stereo not given)	ERAP1 HTS inh 46.2
NC(=O)C1CCN(C2=C(NS(=O)(=O)c3ccc(Br)cc3)C(=O)c3ccccc3C2=O)CC1	none
Cc1ccc(S(=O)(=O)NC(=O)Nc2ccc(C)cn2)cc1	SIRT5 inh 98 (no result: PGC1a acetyl inh)
C[C@H]1CN([C@@H](C)CO)C(=O)c2cc(NS(=O)(=O)c3ccc(Cl)cc3)ccc2O[C@H]1CN(C)Cc1ccc(Cl)c(Cl)c1	SIRT5 inh 22.8
CC(C)NC(=O)Nc1ccc2c(c1)C(=O)N([C@H](C)CO)C[C@@H](C)[C@@H](CN(C)C(=O)NC1CCCCC1)OCCCC[C@@H](C)O2	none (no result: FN deposit inh, FGF22 binding, ERAP1 HTS inh, SIRT5 inh)
O=C(N[C@@H]1CC[C@@H](CCNC(=O)c2ccccc2F)O[C@@H]1CO)c1cnccn1	none
O=C(CCNC(=O)c1ccc(Br)cc1)NNC(=O)c1ccccc1	FGF22 binding 43.3
Cn1cnc(S(=O)(=O)N2CC[C@H]3[C@H](CO)Nc4ccc(-c5cccc(F)c5)cc4[C@H]32)c1	none
Cc1cc(N2C(=O)C(O)=C(C(=O)c3cc4ccccc4o3)C2c2ccc(Cl)cc2)no1 (stereo not given)	none
COc1ccccc1Oc1ccc2c(c1)C(=O)N(c1ccc(C)cc1)C2=O	PGC1a acetyl inh 103.7 (no result: FN deposit inh, FGF22 binding, ERAP1 HTS inh, SIRT5 inh)
COc1ccccc1N1CCN(CC(=O)Nc2ccc3c(c2)OCCO3)CC1	SIRT5 inh 31.3 (no result: PGC1a acetyl inh)
Cc1cc(Cl)ccc1OCC(=O)NCC(=O)N/N=C/c1ccco1	FGF22 binding 43.3 (no result: PGC1a acetyl inh)
C[C@@H]1CN([C@@H](C)CO)S(=O)(=O)c2ccc(-c3ccccc3F)cc2O[C@H]1CN(C)C	none (no result: FN deposit inh)
Cc1ccccc1N1C(=O)C2ON(c3ccccc3)C(c3ccco3)C2C1=O (stereo not given)	SIRT5 inh 23.1 (no result: PGC1a acetyl inh)
C[C@H]1CN([C@@H](C)CO)C(=O)c2cc(NS(=O)(=O)c3ccccc3)ccc2O[C@H]1CN(C)Cc1ccccc1	none (no result: FN deposit inh)
C[C@@H]1CN([C@H](C)CO)C(=O)Cc2cc(NC(=O)Cc3cn(C)c4ccccc34)ccc2O[C@@H]1CN(C)C	SIRT5 inh 26.0
O=C1/C(=C/c2ccc(Br)cc2)Oc2cc(O)ccc21	none (no result: PGC1a acetyl inh)
COc1ccc(-c2coc3cc(OC)cc(O)c3c2=O)cc1	none (no result: FN deposit inh, FGF22 binding, ERAP1 HTS inh, SIRT5 inh)
CC(C)(C)OC(=O)NOCC(=O)N(CC(=O)c1ccccc1)Cc1ccccc1	SIRT5 inh 27
CCN(C(=O)CN1CCN(c2ccccc2O)CC1)c1c(N)n(Cc2ccccc2)c(=O)[nH]c1=O	PGC1a acetyl inh 50 (no result: FN deposit inh, FGF22 binding, ERAP1 HTS inh, SIRT5 inh)
O=C(O)c1cc(N2CCCCC2)nc2ccccc12	FGF22 binding 43 (no result: SIRT5 inh)
O=C(NCc1ccccn1)NC12CC3CC(CC(C3)C1)C2	none (no result: FGF22 binding, ERAP1 HTS inh, SIRT5 inh)
CC(=O)Nc1cccc(Nc2nc(-c3ccccc3F)nc3ccccc23)c1	FGF22 binding 43
C[C@H](CO)N1C[C@H](C)[C@@H](CN(C)CC2CCOCC2)Oc2ncc(Br)cc2C1=O	PGC1a acetyl inh 88.9!
